High-throughput results as filed in PubChem BioAssay.
In the library only some 0.96% were active in any assay of this set; here they are far more common.
T cell modulator: T cell immune modulators affecting CD8 T cell-vesicle binding. hit rate 0.068% among 330,000. response (vesicle binding), % at 7 µM. 2C CD8+ T cell-vesicle binding, flow cytometry; active compounds read low;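 active means response, share of CD8 T cells binding vesicles, and their 90th percentile fluorescence all below set limits, cut at about 80% in these data, passing the limit was not always enough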;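 further: values below 100% mean blocked vesicle binding to the CD8+ T cells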
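Also added: QL9-peptide-loaded Drosophila micro-vesicles bearing Ld, ICAM-1 and B7-1; Test system: purified 2C TCR transgenic mouse naive CD8+ T cells; Measured by: cytometric PE anti-B7-1 and Alexa647 anti-CD8 signals after 1% paraformaldehyde fixation; Timing: binding step 1.5 h, 37 °C, antibody labelling 20 min, ice.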
RPL19A-GFP yeast: alters RPL19A-GFP fluorescence in TOR pathway yeast screen; hit rate 0.3% among 330,000; S. cerevisiae RPL19A-GFP strain, flow cytometry, 3 h; active compounds read low; percent response vs DMSO, % at 10 µM; AID 2025;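 active means percent response vs DMSO below 50%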;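 further: median channel GFP fluorescence of the barcoded RPL19A-GFP strain; ratio of sample median GFP to plate DMSO average so 100% = DMSO; lower means less RPL19A-GFP as with rapamycin TOR inhibition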
MEP2-GFP yeast: yeast TOR pathway MEP2-GFP modulation; S. cerevisiae MEP2-GFP strain, flow cytometry GFP, 3 h; 100% = DMSO control level; GFP response vs DMSO, % at 10 µM; hit rate 0.51% among 330,000; AID 2016;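 active means GFP response versus DMSO above a set limit, roughly screen mean plus 3 SD, cut at about 180% in these data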;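 further: median GFP fluorescence of the barcode-gated MEP2-GFP cells per well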
CIT2-GFP yeast: modulators of TOR pathway CIT2-GFP in S. cerevisiae. GFP response vs DMSO, % at 10 µM. hit rate 0.065% among 320,000. S. cerevisiae CIT2-GFP strain, flow cytometry, 3 h; 100 means same as DMSO wells;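 active means GFP response relative to DMSO above a set limit, near the screen mean plus 3 SD, cut at about 150% in these data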;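 further: ratio of well median GFP fluorescence to mean of DMSO wells on the plate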
AGP1-GFP MLPCN: alters AGP1-GFP fluorescence in TOR pathway yeast screen. hit rate 0.02% among 320,000. S. cerevisiae AGP1-GFP multiplex flow cytometry, 3 h; GFP as percent of DMSO wells. GFP response vs DMSO, % at 10 µM;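 active means GFP response relative to DMSO above a set limit, near screen average plus 3 SD, cut at about 150% in these data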;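 further: median GFP channel fluorescence of the gated AGP1 strain per well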
LAP4 TOR yeast: alters LAP4-GFP fluorescence in TOR pathway yeast screen. S. cerevisiae LAP4-GFP multiplex, flow cytometry GFP, 3 h; median GFP as percent of DMSO wells. GFP response vs DMSO, % at 10 µM. hit rate 0.34% among 320,000;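 active means GFP response vs DMSO above a set limit, about the screen mean plus 3 SD, cut at about 150% in these data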
LAP4-GFP pick2: yeast LAP4-GFP modulation, second cherry pick | hit rate 20% among 590 | GFP response vs DMSO, % at 10 µM | shares compounds with LAP4 TOR yeast | S. cerevisiae LAP4-GFP strain, flow cytometry GFP, 3 h;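 active means GFP signal as percent of the solvent control above about 150%, meaning raised reporter expression, limit read from the data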;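 further: ratio of well median GFP fluorescence to plate DMSO mean so 100% = DMSO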
MEP2 cherry2: reconfirmed MEP2-GFP TOR pathway modulator in yeast; shares compounds with LAP4 TOR yeast; S. cerevisiae MEP2-GFP strain, flow cytometry GFP, 3 h; GFP response vs DMSO, % at 10 µM; hit rate 10% among 590; AID 2622;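 active means GFP signal above 150% of the solvent control wells, that is a rise of more than half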;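 further: median channel GFP fluorescence of all gated yeast cells per well; ratio of median GFP to plate DMSO average so 100% = DMSO level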
RPL19A GFP CP2: reconfirmed modulator of RPL19A-GFP TOR reporter in yeast; shares compounds with LAP4 TOR yeast; S. cerevisiae RPL19A-GFP strain, flow cytometry GFP, 3 h; active compounds read low; 100% means same as DMSO wells; GFP response vs DMSO, % at 10 µM; hit rate 3% among 590;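 active means under 65% GFP response relative to DMSO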;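 further: median GFP channel fluorescence per well over the all cells gate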
CIT2 GFP CP2: reconfirmed modulator of CIT2-GFP TOR reporter in yeast; shares compounds with LAP4 TOR yeast; AID 2624; hit rate 8% among 590; S. cerevisiae CIT2-GFP strain, flow cytometry GFP, 3 h; DMSO control wells read 100%; GFP response vs DMSO, % at 10 µM;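 active means GFP response vs DMSO above about 150%, limit read from the data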;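 further: median green fluorescence per well over all gated yeast cells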
AGP1 GFP CP2: yeast AGP1-GFP TOR reporter modulation, second cherry pick. shares compounds with LAP4 TOR yeast. S. cerevisiae AGP1-GFP strain, flow cytometry GFP, 3 h. percent response vs DMSO, % at 10 µM. 590 tested, under 10 active. AID 2643;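 active means over 150 percent of DMSO response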;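 further: median GFP channel fluorescence over all cells without mother daughter split; sample median GFP divided by mean DMSO control so 100% equals DMSO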
Yeast autofluor: yeast s288c autofluorescence artifact, counter-screen. shares compounds with LAP4 TOR yeast. S. cerevisiae s288c, 520 nm autofluorescence, flow cytometry, 3 h; active compounds read high; zero means same as solvent-only cells. fluorescence change (kMESF span) at 33 µM. 610 tested, under 10 active;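 active means fluorescence span over the dose series, or activity score, above about 33, limit read from the data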
TORC1 bypass: compounds blocking wildtype yeast growth but not TORC1 bypass cells; shares compounds with LAP4 TOR yeast; S. cerevisiae BY4741 spot growth rating, 48-72 h; active compounds read low; growth rating (0-3) at 30 µM; 120 tested, under 10 active; AID 504456;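 active means growth rating at most 1 for wild type yeast while the TORC1 bypass strain still grows fully, rated 3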
Numbers without * were called inactive; . = no result given.

SMILES | T cell modulator | RPL19A-GFP yeast | MEP2-GFP yeast | CIT2-GFP yeast | AGP1-GFP MLPCN | LAP4 TOR yeast | Yeast autofluor | others
CCOC(=O)COc1ccccc1/C=C\[N+](=O)[O-] | 473.4 | 72.4 | 91.4 | 74.2 | 76.5 | 188.4* | . | LAP4-GFP pick2=140.3;MEP2 cherry2=122.3;RPL19A GFP CP2=95.7;CIT2 GFP CP2=112.6;AGP1 GFP CP2=101.0
Cc1cccc2c1NC(=O)/C2=C\C(=O)c1cccs1 | 199.7 | 87.6 | 90.2 | 76.9 | 82.2 | 185.3* | -0.11
COC(=O)c1ccc(CSc2nc3c(c(=O)n2-c2ccc(C)cc2)SCC3)o1 | 439.8 | 80.5 | 101.0 | 96.5 | 102.5 | 171.6* | . | LAP4-GFP pick2=91.2;MEP2 cherry2=89.1;RPL19A GFP CP2=98.9;CIT2 GFP CP2=98.7;AGP1 GFP CP2=96.4
O=C(Nn1c(Cc2ccccc2)nc2ccccc2c1=O)c1c(O)c2cccc3c2n(c1=O)CCC3 | 286.1 | 94.8 | 91.2 | 92.9 | 102.8 | 103.2 | .
COc1ccc(N/N=C(\C#N)C(N)=O)cc1 | 424.2 | 92.0 | 123.3 | 147.5 | 110.2 | 165.3* | 7.85
COC(=O)C1=C[C@@H](C(=O)OC)[C@@H]2C3=C(C(=O)[C@@]2(C)NC(=O)c2ccccc2)[C@H](C)C(C(=O)OC)=C(C(=O)OC)[C@@H]3C1 | 424.3 | 106.6 | 96.1 | 85.9 | 91.5 | 102.6 | .
CSc1cccc(NC(N)=S)c1 | 222.5 | 98.0 | 106.9 | 96.7 | 101.8 | 108.5 | .
COc1ccc(N2CCN(C(=O)c3cccc(S(=O)(=O)N4CCCc5ccccc54)c3)CC2)cc1 | 409.5 | 100.9 | 97.6 | 102.6 | 102.1 | 100.7 | .
Nc1c(C(=O)O)sc2nc3c(cc12)CCCC3 | 467.9 | 98.9 | 99.1 | 99.2 | 113.4 | 112.5 | .
COc1cc(/C=C/C(=O)O)ccc1O | 147.3 | 89.2 | 96.2 | 91.6 | 89.4 | 90.4 | .
COc1ccc(C)cc1NC(=O)CSc1nc2ccccc2nc1N1CC(C)OC(C)C1 (configuration not stated) | 521.1 | 105.0 | 95.5 | 110.3 | 108.3 | 118.8 | .
O=C(Nc1ccc(F)cc1F)c1ccc(-n2cncn2)nc1 | 551.8 | 98.1 | 96.3 | 100.4 | 102.1 | 93.1 | .
CSc1cccc(NC(=O)c2[nH]c(C)c(C(C)=O)c2C)c1 | 186.7 | 102.0 | 112.5 | 101.2 | 98.3 | 115.4 | .
CCOc1ccc(N/N=C(/C#N)C(N)=O)cc1 | 373.5 | 78.4 | 228.1* | 105.7 | 118.8 | 209.6* | 6.95
Fc1ccc(N/N=C/c2ccc(N3CCOCC3)cc2)c(F)c1 | 512.4 | 107.7 | 111.6 | 120.5 | 104.1 | 91.1 | .
O=C(COC(=O)/C=C/c1cccc(F)c1)NC(=O)NC1CCCC1 | 237.0 | 75.6 | 87.3 | 86.6 | 99.2 | 163.6* | . | LAP4-GFP pick2=104.2;MEP2 cherry2=103.1;RPL19A GFP CP2=98.9;CIT2 GFP CP2=102.9;AGP1 GFP CP2=98.5
CCc1ccc2c(c1)/C(=C/C(=O)c1cccs1)C(=O)N2 | 389.9 | 80.6 | 95.1 | 76.2 | 80.0 | 169.4* | 0.11
